Activity calls are given as the source filed them. The calls are words filed in the database; no cut-off is given here.
Assays:
MCF7 [1] = assay: Cytotoxicity against human MCF7 cells after 48 hrs by SRB assay; format: functional; settings: MCF7, 48 h
Method in brief: (§1)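 5000–10,000 cells/well preincubated 24 h at 37 °C, 5% CO2, with TCA-fixed time-zero wells. Fivefold serial dilutions (100 to 0.0064 µM) and a DMSO-matched medium control, exposed 48 h. Fixed in 10% TCA for 60 min at 4 °C, stained with 0.4% SRB in 1% acetic acid, solubilized in 10 mM Tris base, read at 515–564 nm. GI50 from variable-slope sigmoidal fits; triplicates, at least two independent experiments.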

[2] = Cytotoxicity against human 184B5 cells after 48 hrs by SRB assay; format: cell-based; method in brief: as §1
MDA-MB-468 = assay: Cytotoxicity against human MDA-MB-468 cells after 48 hrs by SRB assay; format: functional; settings: MDA-MB-468, 48 h; method in brief: as §1
[3] = Cytotoxicity against human MCF10A cells after 48 hrs by SRB assay; format: cell-based, MCF-10A; method in brief: as §1
MCF7 [4] = assay: Cell cycle arrest in human MCF7 cells assessed as accumulation at S phase at 20 uM by flow cytometry; format: functional
Method in brief: (§2)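 MCF7 (RPMI 1640, 10% FBS, 2 mM L-glutamine) or MCF10A (mammary epithelial basal medium plus MEGM supplements) treated 24 h at 20 or 40 µM with DMSO vehicle controls. 2.0 × 10^6 cells fixed in ice-cold 70% ethanol at -20 °C, then stained 30 min at 37 °C with 100 µg/mL PI, RNase A, 0.3% NP-40 and 0.1% sodium citrate. Phase fractions taken from DNA-content histograms.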

MCF7 [5] = assay: Cell cycle arrest in human MCF7 cells assessed as accumulation at G2/M phase at 20 uM by flow cytometry; format: functional; method in brief: as §2
MCF7 [6] = assay: Cell cycle arrest in human MCF7 cells assessed as accumulation at G2/M phase at 40 uM by flow cytometry; format: functional; method in brief: as §2
MCF-10A = assay: Cell cycle arrest in human MCF10A cells assessed as decrease in at S phase at 20 uM by flow cytometry; format: functional, cell-based; method in brief: as §2
MCF7 [7] = assay: Cell cycle arrest in human MCF7 cells assessed as accumulation at S phase at 40 uM by flow cytometry; format: functional; method in brief: as §2
MCF7 [8] = assay: Cell cycle arrest in human MCF7 cells assessed as accumulation at G1/G0 phase at 40 uM by flow cytometry; format: functional; method in brief: as §2
MCF7 [9] = assay: Cell cycle arrest in human MCF7 cells assessed as accumulation at G1/G0 phase at 20 uM by flow cytometry; format: functional; method in brief: as §2
MCF7 [10] = assay: Induction of apoptosis in human MCF7 cells assessed as cell death at 20 uM after 24 hrs; format: functional
Method in brief: (§3)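 MCF7 cells grown in RPMI 1640 with 10% FBS and 2 mM L-glutamine at 37 °C, 5% CO2. Treated 24 h, with DMSO-only medium as negative control. 2.0 × 10⁶ cells harvested, fixed in ice-cold 70% ethanol at −20 °C, and stained 30 min at 37 °C with PI mix (100 µg/mL PI, RNase A, 0.3% NP-40, 0.1% sodium citrate). DNA content read by flow cytometry; apoptotic fraction taken from DNA histograms.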

MCF7 [11] = assay: Induction of apoptosis in human MCF7 cells assessed as cell death at 40 uM after 24 hrs; format: functional; method in brief: as §3
MCF7 [12] = assay: Induction of apoptosis in human MCF7 cells assessed as cell death; format: functional, cell-based

Structure (SMILES): NC(=S)N/N=C1/C(=O)N(CN2CCN(c3ccnc4cc(C(F)(F)F)ccc34)CC2)c2cc(Cl)ccc21
- GI50 (MCF7 [1]): 24.6 µM
- GI50 at 48 h [2]: 20.1 µM
- GI50 (MDA-MB-468): 11 µM
- GI50 at 48 h [3]: 38.8 µM

Structure (SMILES): O=C1C(=O)N(CN2CCN(c3ccnc4cc(C(F)(F)F)ccc34)CC2)c2cccc(Cl)c21
- GI50 (MCF7 [1]): 16.9 µM
- GI50 at 48 h [2]: 47.4 µM
- GI50 (MDA-MB-468): 28.4 µM
- GI50 at 48 h [3]: 24 µM

Structure (SMILES): NC(=S)N/N=C1\C(=O)Nc2cccc(Br)c21
- GI50 (MCF7 [1]): 14.8 µM
- GI50 at 48 h [2]: 22.6 µM
- GI50 (MDA-MB-468): 21.2 µM
- GI50 at 48 h [3]: 21.4 µM

Structure (SMILES): NC(=S)N/N=C1/C(=O)N(CN2CCN(c3ccnc4cc(C(F)(F)F)ccc34)CC2)c2cccc(Cl)c21
- Activity (MCF7 [4]): 17%
- Activity (MCF7 [5]): 12%
- Activity (MCF7 [6]): 11%
- Activity (MCF-10A): inactive
- Activity (MCF7 [7]): 16%
- GI50 (MCF7 [1]): 21.6 µM
- Activity (MCF7 [8]): 65%
- Activity (MCF7 [9]): 64%
- GI50 at 48 h [2]: 87.8 µM
- Activity (MCF7 [10]): Active
- GI50 (MDA-MB-468): 23 µM
- GI50 at 48 h [3]: 51.7 µM
- Activity (MCF7 [11]): Active

Structure (SMILES): O=C1C(=O)N(CN2CCN(c3ccnc4cc(Cl)ccc34)CC2)c2cc(Br)ccc21
- GI50 (MCF7 [1]): 17.6 µM
- GI50 at 48 h [2]: 33.2 µM
- GI50 (MDA-MB-468): 35.8 µM
- GI50 at 48 h [3]: 17.9 µM

Structure (SMILES): O=C1C(=O)N(CN2CCN(c3ccnc4cc(C(F)(F)F)ccc34)CC2)c2ccccc21
- GI50 (MCF7 [1]): 34 µM
- GI50 at 48 h [2]: 43.9 µM
- GI50 (MDA-MB-468): 15.3 µM
- GI50 at 48 h [3]: 70 µM

Structure (SMILES): NC(=S)N/N=C1\C(=O)Nc2cc(Cl)ccc21
- GI50 (MCF7 [1]): 17.2 µM
- GI50 at 48 h [2]: 40.8 µM
- GI50 (MDA-MB-468): 17.7 µM
- GI50 at 48 h [3]: 48.5 µM

Structure (SMILES): NC(=S)N/N=C1/C(=O)N(CN2CCN(c3ccnc4cc(Cl)ccc34)CC2)c2cccc(Br)c21
- GI50 (MCF7 [1]): 46.6 µM
- GI50 at 48 h [2]: 46.4 µM
- GI50 (MDA-MB-468): 40.4 µM
- GI50 at 48 h [3]: 29.4 µM

Structure (SMILES): NC(=S)N/N=C1\C(=O)Nc2cccc(Cl)c21
- GI50 (MCF7 [1]): 30.2 µM
- GI50 at 48 h [2]: 25.9 µM
- GI50 (MDA-MB-468): 24 µM
- GI50 at 48 h [3]: 28.7 µM

Structure (SMILES): O=C1C(=O)N(CN2CCN(c3ccnc4cc(C(F)(F)F)ccc34)CC2)c2cc(Cl)ccc21
- GI50 (MCF7 [1]): 15.8 µM
- GI50 at 48 h [2]: 25.2 µM
- GI50 (MDA-MB-468): 26.1 µM
- GI50 at 48 h [3]: 32.8 µM

Structure (SMILES): NC(=S)N/N=C1/C(=O)N(CN2CCN(c3ccnc4cc(Cl)ccc34)CC2)c2cccc(Cl)c21
- GI50 (MCF7 [1]): 57.5 µM
- GI50 at 48 h [2]: 20.7 µM
- GI50 (MDA-MB-468): 57.6 µM
- GI50 at 48 h [3]: 19.8 µM

Structure (SMILES): O=C1C(=O)N(CN2CCN(c3ccnc4cc(Cl)ccc34)CC2)c2ccccc21
- GI50 (MCF7 [1]): 48.3 µM
- GI50 at 48 h [2]: 71.7 µM
- GI50 (MDA-MB-468): 37.9 µM
- GI50 at 48 h [3]: 45.9 µM

Structure (SMILES): NC(=S)N/N=C1/C(=O)N(CN2CCN(c3ccnc4cc(Cl)ccc34)CC2)c2cc(Br)ccc21
- GI50 (MCF7 [1]): 11.4 µM
- GI50 at 48 h [2]: 13.1 µM
- GI50 (MDA-MB-468): 11.2 µM
- GI50 at 48 h [3]: 22.1 µM

Structure (SMILES): NC(=S)N/N=C1\C(=O)Nc2cc(Br)ccc21
- GI50 (MCF7 [1]): 17.9 µM
- GI50 at 48 h [2]: 34.9 µM
- GI50 (MDA-MB-468): 18.6 µM
- GI50 at 48 h [3]: 32 µM

Structure (SMILES): O=C1C(=O)N(CN2CCN(c3ccnc4cc(Cl)ccc34)CC2)c2cccc(Cl)c21
- GI50 (MCF7 [1]): 39.1 µM
- GI50 at 48 h [2]: 77.7 µM
- GI50 (MDA-MB-468): 37.8 µM
- GI50 at 48 h [3]: 25.6 µM

Structure (SMILES): O=C1C(=O)N(CN2CCN(c3ccnc4cc(C(F)(F)F)ccc34)CC2)c2cc(Br)ccc21
- GI50 (MCF7 [1]): 28.1 µM
- GI50 at 48 h [2]: 21.8 µM
- GI50 (MDA-MB-468): 24.8 µM
- GI50 at 48 h [3]: 24.4 µM

Structure (SMILES): O=C1C(=O)N(CN2CCN(c3ccnc4cc(Cl)ccc34)CC2)c2cc(Cl)ccc21
- GI50 (MCF7 [1]): 26.1 µM
- GI50 at 48 h [2]: 47.5 µM
- GI50 (MDA-MB-468): 36.6 µM
- GI50 at 48 h [3]: 67.8 µM

Structure (SMILES): NC(=S)N/N=C1/C(=O)N(CN2CCN(c3ccnc4cc(Cl)ccc34)CC2)c2cc(Cl)ccc21
- GI50 (MCF7 [1]): 22.5 µM
- GI50 at 48 h [2]: 41.3 µM
- GI50 (MDA-MB-468): 26.5 µM
- GI50 at 48 h [3]: 64.6 µM

Structure (SMILES): CCN(CC)CCCC(C)Nc1ccnc2cc(Cl)ccc12 (stereo unspecified) [CHLOROQUINE]
- GI50 at 48 h [2]: 76.1 µM
- GI50 at 48 h [3]: 81.3 µM

Structure (SMILES): NC(=S)N/N=C1/C(=O)N(CN2CCN(c3ccnc4cc(Cl)ccc34)CC2)c2ccccc21
- GI50 (MCF7 [1]): 23 µM
- GI50 at 48 h [2]: 28.8 µM
- GI50 (MDA-MB-468): 20.6 µM
- GI50 at 48 h [3]: 27.7 µM

Structure (SMILES): O=C1C(=O)N(CN2CCN(c3ccnc4cc(Cl)ccc34)CC2)c2cccc(Br)c21
- Activity (MCF7 [4]): 18%
- Activity (MCF7 [5]): 14%
- Activity (MCF7 [12]): Dose-dependent effect
- Activity (MCF7 [6]): 12%
- Activity (MCF-10A): inactive
- Activity (MCF7 [7]): 14%
- GI50 (MCF7 [1]): 15.1 µM
- Activity (MCF7 [8]): 64%
- Activity (MCF7 [9]): 63%
- GI50 at 48 h [2]: 49 µM
- Activity (MCF7 [10]): 6%
- GI50 (MDA-MB-468): 15.9 µM
- GI50 at 48 h [3]: 65.6 µM
- Activity (MCF7 [11]): 10%

Structure (SMILES): NC(=S)N/N=C1/C(=O)N(CN2CCN(c3ccnc4cc(C(F)(F)F)ccc34)CC2)c2cc(Br)ccc21
- GI50 (MCF7 [1]): 35.5 µM
- GI50 at 48 h [2]: 21.4 µM
- GI50 (MDA-MB-468): 39.6 µM
- GI50 at 48 h [3]: 26.9 µM

Structure (SMILES): NC(=S)N/N=C1/C(=O)N(CN2CCN(c3ccnc4cc(C(F)(F)F)ccc34)CC2)c2cccc(Br)c21
- GI50 (MCF7 [1]): 50.6 µM
- GI50 at 48 h [2]: 26.4 µM
- GI50 (MDA-MB-468): 30.4 µM
- GI50 at 48 h [3]: 30.6 µM

Structure (SMILES): NC(=S)N/N=C1/C(=O)N(CN2CCN(c3ccnc4cc(C(F)(F)F)ccc34)CC2)c2ccccc21
- GI50 (MCF7 [1]): 13.9 µM
- GI50 at 48 h [2]: 20.2 µM
- GI50 (MDA-MB-468): 10.3 µM
- GI50 at 48 h [3]: 22.6 µM

Structure (SMILES): NC(=S)/N=N/c1c(O)[nH]c2ccccc12
- GI50 (MCF7 [1]): 36.9 µM
- GI50 at 48 h [2]: 60.4 µM
- GI50 (MDA-MB-468): 35.5 µM
- GI50 at 48 h [3]: 88.8 µM

Structure (SMILES): O=C1C(=O)N(CN2CCN(c3ccnc4cc(C(F)(F)F)ccc34)CC2)c2cccc(Br)c21
- GI50 (MCF7 [1]): 66.8 µM
- GI50 at 48 h [2]: 49.7 µM
- GI50 (MDA-MB-468): 52.2 µM
- GI50 at 48 h [3]: 37.9 µM

— ChEMBL document CHEMBL1156913, “Design and synthesis of anti-breast cancer agents from 4-piperazinylquinoline: a hybrid pharmacophore approach” (Bioorg Med Chem, 2010)
